pIC50: −log10 of the molar value. Activity calls are given as the source filed them. The calls are words filed in the database; no cut-off is given here.
biological target: T1, Sphingomyelin phosphodiesterase (Homo sapiens, UniProt P17405); assay: Inhibition of acid sphingomyelinase in human HuH7 cell lysate using NBD-sphingomyelin as substrate after 30 mins by TLC based fluorescence assay
T1 sequence (P17405 whole entry): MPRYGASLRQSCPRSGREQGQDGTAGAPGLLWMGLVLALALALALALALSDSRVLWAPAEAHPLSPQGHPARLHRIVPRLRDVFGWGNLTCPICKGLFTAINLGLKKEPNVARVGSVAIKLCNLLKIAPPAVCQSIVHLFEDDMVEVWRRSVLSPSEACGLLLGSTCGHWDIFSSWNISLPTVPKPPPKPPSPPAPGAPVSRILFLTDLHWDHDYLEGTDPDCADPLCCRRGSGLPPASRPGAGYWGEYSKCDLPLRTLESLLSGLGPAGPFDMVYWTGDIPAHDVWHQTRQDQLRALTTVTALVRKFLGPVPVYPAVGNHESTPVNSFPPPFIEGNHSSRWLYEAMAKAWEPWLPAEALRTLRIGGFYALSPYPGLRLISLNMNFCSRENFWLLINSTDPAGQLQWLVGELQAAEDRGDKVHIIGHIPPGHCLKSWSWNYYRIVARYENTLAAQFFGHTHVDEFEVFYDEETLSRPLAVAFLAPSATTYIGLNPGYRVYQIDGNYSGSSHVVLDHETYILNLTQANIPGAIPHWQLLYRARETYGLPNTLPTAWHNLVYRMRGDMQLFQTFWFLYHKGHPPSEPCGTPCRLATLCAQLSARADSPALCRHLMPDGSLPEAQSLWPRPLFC

| pIC50 | SMILES |
| --- | --- |
| 4.70 | Cc1cc2[nH]c(=O)c(=O)[nH]c2cc1S(=O)(=O)N1CCN(c2cccc(C(F)(F)F)c2)CC1 |
| 5.29 to 5.31 | CCNC(=O)/C=C/Cc1c(O)c(OC)cc2oc3cc(OC)cc(O)c3c(=O)c12 |
| 4.79 | CCCCCCCCOc1cc(C(=O)NO)ccc1OC |
| 4.40 | CCCCc1oc2ccccc2c1C(=O)c1cc(I)c(OCCN(CC)CC)cc1I |
| 5.63 | CCCCCCCCS(=O)(=O)OC[C@H]1OC(O)[C@H](OP(=O)(O)O)[C@@H](O)[C@@H]1OP(=O)(O)O (stereo partly drawn) |
| 4.65 | Cc1c(C(=O)Nc2cccc(C(F)(F)F)c2)oc2ccc(S(=O)(=O)N3CCOCC3)cc12 |
| 4.61 | COc1c(O)cc2oc3cc(O)c(CC=C(C)C)c(O)c3c(=O)c2c1CC=C(C)C [MANGOSTIN] |
| 4.62 | O=c1cc(-c2ccc3c(c2)OCCCO3)oc2c1ccc1ccccc12 |
| 4.15 | CCCCCCCCCCOc1cc(C(=O)NCCO)ccc1OC |
| 6.52 | CCCCCCCCCC(OP(=O)(O)O)OP(=O)(O)O |
| 4.37 | COc1ccc(COc2cccc(C(=O)NO)c2)cc1 |
| 4.73 | CCCCCCCCCCCCOc1cc(C(=O)NO)ccc1OC |
| 4.16 | CCCCCCCC1Cc2cc(O)c(C(=O)O)c(O)c2C(C)O1 (stereo not drawn) |
| 4.57 | O=P(O)(O)O[C@H]1[C@H](O)[C@@H](OP(=O)(O)O)[C@H](O)[C@@H](OP(=O)(O)O)[C@H]1O |
| 4.55 | COc1cc(/C=C2/SC(=S)N(Nc3ncc(C(F)(F)F)cc3Cl)C2=O)cc(OC)c1OC |
| 5.29 to 5.31 | CCN(CC)C(=O)/C=C/Cc1c(O)c(OC)cc2oc3cc(OC)cc(O)c3c(=O)c12 |
| 5.46 | CCOc1ccc2oc(-c3cc(Br)cc4c3OCOC4)c(N)c(=O)c2c1 |

| pIC50 | SMILES |
| --- | --- |
| 4.71 | O=C(NO)c1cccc(OCc2ccc(Br)cc2)c1 |
| 4.70 | Cc1cc2[nH]c(=O)c(=O)[nH]c2cc1S(=O)(=O)N1CCN(c2cccc(Cl)c2)CC1 |
| 4.50 | CCCCCCCCOC(=O)c1c(CSC(=N)N)n(C)c2cc(Br)c(OC(C)=O)cc12 |
| 4.50 | CC(C)N1C(=N)/C(=C\c2nc(=O)c3ccccc3[nH]2)c2ccccc21 |
| 6.46 | CCCCCCCC(OP(=O)(O)O)OP(=O)(O)O |
| 4.76 | CCCCCCCCOc1cccc(C(=O)NO)c1 |
| 5.11 | COc1ccc(C(=O)NO)cc1OCc1ccc(Br)cc1 |
| 4.76 | CCCCCCCCCCOc1cc(C(=O)NO)ccc1O |
| 4.28 | N#Cc1ccc(COc2cccc(C(=O)NO)c2)cc1 |
| 5.85 | CCCCCCCCCCOc1cccc(C(=O)NO)c1 |
| 4.22 | O=C(NO)c1cccc(OCc2ccccc2)c1 |
| 4.60 | CC1=C(C(=O)Nc2ccccc2)C(c2ccc(Cl)cc2)n2c(s/c(=C/c3cccc(OCC(=O)O)c3)c2=O)=N1 (stereo not drawn) |
| 4.98 | COc1ccc(C(=O)NO)cc1OCc1ccccc1 |
| 4.72 | COc1c(O)cc2oc3cc(O)c(CC=C(C)C)c(O)c3c(=O)c2c1C/C=C(\C)CCC=C(C)C [COWANIN] |
| 4.85 | COc1ccc(/C=N/NC(=O)c2[nH]c3ccc(Cl)cc3c2-c2ccccc2)c(C(=O)O)c1OC |
| 6.36 | CCCCCCCCCCCCS(=O)(=O)O[C@H]1OC(O)[C@H](OP(=O)(O)O)[C@@H](O)[C@@H]1OP(=O)(O)O (stereo partly drawn) |
| 4.07 | CCCCCCCCCCOc1cc(C(=O)NCC(C)O)ccc1OC (stereo not drawn) |

| SMILES | pIC50 |
| --- | --- |
| O=C(c1cc(-c2ccccc2)n(-c2ccc(Cl)cc2Cl)n1)N1CCOCC1 | 4.55 |

biological target: T2, Sphingomyelin phosphodiesterase 2 (Homo sapiens) (UniProt O60906); assay: Inhibition of neutral sphingomyelinase (unknown origin) assessed as reduction in NBD-ceramide release at 100 uM by TLC based fluorescence assay
T2 sequence (whole entry): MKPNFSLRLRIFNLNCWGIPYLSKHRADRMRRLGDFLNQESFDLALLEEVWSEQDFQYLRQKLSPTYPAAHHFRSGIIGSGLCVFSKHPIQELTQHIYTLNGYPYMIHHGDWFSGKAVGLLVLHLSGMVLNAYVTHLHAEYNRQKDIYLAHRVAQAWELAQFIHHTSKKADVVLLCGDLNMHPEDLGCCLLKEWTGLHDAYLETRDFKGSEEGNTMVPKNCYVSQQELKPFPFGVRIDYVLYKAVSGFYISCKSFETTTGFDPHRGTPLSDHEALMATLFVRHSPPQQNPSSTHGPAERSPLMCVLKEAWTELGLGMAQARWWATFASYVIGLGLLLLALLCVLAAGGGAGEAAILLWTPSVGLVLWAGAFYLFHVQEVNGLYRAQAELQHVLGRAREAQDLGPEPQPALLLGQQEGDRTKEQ

| inhibition | SMILES |
| --- | --- |
| inactive | CCCCCCCCCCOc1cccc(C(=O)NO)c1 |

test system: NIH3T3; assay: Cytoprotective activity against UV-induced apoptosis in mouse NIH/3T3 cells assessed as necrotic cells preincubated for 20 hrs followed by UV irradiation for 5 mins and measured after 24 hrs by flow cytometric analysis; type: functional, cell-based
Method in brief: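 NIH3T3 cells grown in DMEM plus 10% FBS at 37 °C and 5% CO₂, seeded in 6-well plates and left overnight. Inhibitor (0–60 µM, DMSO solvent) added for 20 h. Medium replaced, then UV at peak 315 nm, 0.29 mW/cm² for 5 min. Cells kept with inhibitor 24 h more before flow cytometry by quadrant regions. Untreated, unirradiated cells served as control. Three independent experiments.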

| SMILES | Activity |
| --- | --- |
| CN(C)CCC=C1c2ccccc2CCc2ccccc21 | Dose-dependent effect |

biological target: T3, Sphingomyelin phosphodiesterase (Bos taurus, UniProt Q0VD19); assay: Inhibition of bovine brain-derived acidic sphingomyelinase
T3 sequence (Q0VD19 whole entry): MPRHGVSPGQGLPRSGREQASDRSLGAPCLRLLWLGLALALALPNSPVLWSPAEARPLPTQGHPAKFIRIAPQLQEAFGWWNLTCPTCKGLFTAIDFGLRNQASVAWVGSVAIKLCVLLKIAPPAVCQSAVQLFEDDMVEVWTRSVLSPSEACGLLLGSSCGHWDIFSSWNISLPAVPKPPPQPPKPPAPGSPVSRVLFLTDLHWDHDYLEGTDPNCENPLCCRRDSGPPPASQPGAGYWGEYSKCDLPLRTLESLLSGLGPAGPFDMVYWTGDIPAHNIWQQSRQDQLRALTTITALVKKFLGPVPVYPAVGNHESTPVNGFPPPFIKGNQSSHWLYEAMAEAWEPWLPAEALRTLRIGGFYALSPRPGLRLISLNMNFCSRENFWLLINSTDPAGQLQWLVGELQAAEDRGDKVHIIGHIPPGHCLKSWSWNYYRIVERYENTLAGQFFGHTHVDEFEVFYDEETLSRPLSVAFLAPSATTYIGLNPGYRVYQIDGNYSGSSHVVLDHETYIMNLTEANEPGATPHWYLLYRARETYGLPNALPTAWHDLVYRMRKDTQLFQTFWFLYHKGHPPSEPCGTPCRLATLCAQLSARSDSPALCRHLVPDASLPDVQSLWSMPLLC

| pIC50 | SMILES |
| --- | --- |
| 4.85 | COc1c(O)cc2oc3cc(O)c(CC=C(C)C)c(O)c3c(=O)c2c1CC=C(C)C [MANGOSTIN] |

From ChEMBL document CHEMBL4152204, “Discovery of N-hydroxy-3-alkoxybenzamides as direct acid sphingomyelinase inhibitors using a ligand-based pharmacophore model” (Eur J Med Chem, 2018)
